Experiment [1] relates to MCF7. As to the kind of experiment: Cytotoxicity against vinblastine-sensitive human MCF7 cells assessed as growth inhibition after 72 hrs by SRB assay. It counts as functional, cell-based. As to conditions: MCF7, 72 h. A digest of the protocol: (§1)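 Cells in log phase, grown in RPMI 1640 with 10% FBS at 37 °C, 5% CO2, humidified, were exposed in triplicate to test samples at 0.2−25 μg/mL for 72 h. Growth was read by sulforhodamine B staining. IC50 is the concentration giving 50% growth inhibition relative to untreated control, taken from a semilog plot of concentration (μg/mL) against % inhibition. Vinblastine served as positive control.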
In general terms: In SRB staining, fixed cells bind dye roughly in proportion to their protein.

The subject of experiment [2] is MCF7. The experiment can be described thus: Cytotoxicity against multidrug resistant human MCF7 cells cultured in vinblastine free medium assessed as growth inhibition after 72 hrs by SRB assay. The class given is functional, cell-based. The note with it: MCF7, 72 h. In short, it runs like this: as §1
Experiment [3] relates to MCF7. The experiment can be described thus: Cytotoxicity against multidrug resistant human MCF7 cells cultured in vinblastine containing medium assessed as growth inhibition after 72 hrs by SRB assay. It counts as functional, cell-based. The note with it: MCF7, 72 h. In short, it runs like this:
as §1

A further experiment deals with MDA-MB-231. As to the kind of experiment: Cytotoxicity against human MDA-MB-231 cells assessed as growth inhibition after 72 hrs by SRB assay. The class given is functional, cell-based. The note with it: MDA-MB-231, 72 h. A digest of the protocol: as §1
A further experiment relates to HeLa. The experiment can be described thus: Cytotoxicity against human HeLa cells assessed as growth inhibition after 72 hrs by SRB assay. The class given is functional, cell-based. In short, it runs like this: as §1
The next experiment has as its system HCT-15. The experiment can be described thus: Cytotoxicity against human HCT15 cells assessed as growth inhibition after 72 hrs by SRB assay. The note with it: HCT-15, 72 h. It counts as functional, cell-based. A digest of the protocol: as §1
In the next experiment the test system is HCT-116. As to the kind of experiment: Cytotoxicity against human HCT116 cells assessed as growth inhibition after 72 hrs by SRB assay. As to conditions: HCT-116, 72 h. It counts as functional, cell-based. A digest of the protocol:
as §1

Experiment [4] is filed under the species Homo sapiens. The experiment can be described thus: Inhibition of multidrug resistance efflux pump in multidrug resistant human MCF7 cells cultured in vinblastine free medium assessed as potentiation of vinblastine-induced cytotoxicity by measuring fold reduction in vinblastine IC50 at 25 ug/ml after 72 hrs by SRB assay relative to vinblastine alone. In short, it runs like this:
(§2)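 MCF-7/Vin− cells were a stock of the resistant line maintained in vinblastine-free medium.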

Experiment [5] is filed under the species Homo sapiens. As to the kind of experiment: Inhibition of multidrug resistance efflux pump in multidrug resistant human MCF7 cells cultured in vinblastine containing medium assessed as potentiation of vinblastine-induced cytotoxicity by measuring fold reduction in vinblastine IC50 at 25 ug/ml after 72 hrs by SRB assay relative to vinblastine alone. A digest of the protocol:
(§3)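 MCF-7/Vin+ resistant cells were kept in medium containing 0.192 μg/mL vinblastine to hold resistance.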

Experiment [6] concerns MCF7. As to the kind of experiment: Potentiation of vinblastine-induced cytotoxicity against vinblastine-sensitive human MCF7 cells assessed as fold reduction in vinblastine IC50 at 25 ug/ml after 72 hrs by SRB assay relative to vinblastine alone. The class given is functional. A digest of the protocol:
(§4)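 Modulation assay in sensitive MCF-7 or resistant MCF-7/Vin cells. Cells received vinblastine at 0.00064−10 μg/mL, alone or with glycolipid at 25 or 5 μg/mL, for 72 h. Read-out was SRB, and vinblastine IC50 was derived as in the cytotoxicity assay. Reversal fold = IC50 of vinblastine alone / IC50 with glycolipid. Reserpine at 5 μg/mL served as positive control. Values are mean ± SD of three independent experiments.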

The species entered for experiment [7] is Homo sapiens. The experiment can be described thus: Inhibition of multidrug resistance efflux pump in multidrug resistant human MCF7 cells cultured in vinblastine free medium assessed as potentiation of vinblastine-induced cytotoxicity by measuring fold reduction in vinblastine IC50 at 5 ug/ml after 72 hrs by SRB assay relative to vinblastine alone. In short, it runs like this: as §2

For experiment [8], the species on record is Homo sapiens. The experiment can be described thus: Inhibition of multidrug resistance efflux pump in multidrug resistant human MCF7 cells cultured in vinblastine containing medium assessed as potentiation of vinblastine-induced cytotoxicity by measuring fold reduction in vinblastine IC50 at 5 ug/ml after 72 hrs by SRB assay relative to vinblastine alone. A digest of the protocol: as §3

Experiment [9] relates to MCF7. The experiment can be described thus: Potentiation of vinblastine-induced cytotoxicity against vinblastine-sensitive human MCF7 cells assessed as fold reduction in vinblastine IC50 at 5 ug/ml after 72 hrs by SRB assay relative to vinblastine alone. The class given is functional. A digest of the protocol:
as §4

The IC50 is the midpoint of a concentration-inhibition curve.

`CC[C@@]1(O)C(=O)OCc2c1cc1n(c2=O)Cc2cc3ccccc3nc2-1` [CAMPTOTHECIN]: the IC50 in the experiment with MCF7 [1], with MCF7 [2] and in the experiment on MCF7 [3] was less than 0.0018 µM in each case.

On to `C/C=C(\C)C(=O)O[C@@H]1[C@H](O)[C@@H](O)[C@H](O[C@@H]2[C@@H](O)[C@@H](OC(=O)/C(C)=C/C)[C@H](O[C@H]3[C@@H]4O[C@H]5[C@H](O[C@@H](CCC)CCCCCCCCCC(=O)O[C@H]3[C@H](O)[C@@H](CO)O4)O[C@H](C)[C@@H](O)[C@@H]5O)O[C@H]2C)O[C@@H]1C`, for which the IC50 was 15.1 µM in the experiment with MCF7 [1]; greater than 20 µM with MCF7 [2]; greater than 20 µM in the experiment with MCF7 [3]; greater than 20 µM in the experiment on MDA-MB-231; 17.4 µM in the experiment on HeLa; 14.3 µM in the experiment on HCT-15. Also, the 50% inhibitory concentration (IC50) in the experiment with HCT-116 turned out to be 15.1 µM. Moreover, the fold change (FC) in the experiment filed under Homo sapiens [4] is 5; in the experiment filed under Homo sapiens [5], greater than 2520; in the experiment on MCF7 [6] it was greater than 87.

As for `CC[C@]1(O)C[C@@H]2CN(CCc3c([nH]c4ccccc34)[C@@](C(=O)OC)(c3cc4c(cc3OC)N(C)[C@H]3[C@@](O)(C(=O)OC)[C@H](OC(C)=O)[C@]5(CC)C=CCN6CC[C@]43[C@@H]65)C2)C1` [VINBLASTINE], the IC50 in the experiment with MCF7 [1] was 0.06 µM; in the experiment with MCF7 [2] it was 1.1 µM; with MCF7 [3], 1.3 µM; with MDA-MB-231, 0.01 µM; in the experiment on HeLa, 0.002 µM; in the experiment with HCT-15, 0.06 µM. In addition, the IC50 in the experiment on HCT-116 was determined as 0.05 µM.

Take `COC(=O)[C@H]1[C@H]2C[C@@H]3c4[nH]c5cc(OC)ccc5c4CCN3C[C@H]2C[C@@H](OC(=O)c2cc(OC)c(OC)c(OC)c2)[C@@H]1OC` [RESERPINE]: the fold change (FC) was 20 in the experiment listed under Homo sapiens [7], 3 in the experiment filed under Homo sapiens [8] and 11 in the experiment with MCF7 [9].

As for `Cc1c2ccncc2c(C)c2c1[nH]c1ccccc12` [ELLIPTECINE], the figures for the IC50 with MCF7 [2] and in the experiment on MCF7 [3] were 1.6 µM and 2 µM, respectively.

With `C/C=C(\C)C(=O)O[C@H]1[C@H](O[C@H]2[C@@H]3O[C@H]4[C@H](O[C@@H](CCC)CCCCCCCCCC(=O)O[C@H]5[C@H](O[C@H]6[C@H](OC[C@@H](O3)[C@@H](O)[C@@H]2O)O[C@H](C)[C@@H](O)[C@@H]6O)O[C@@H](C)[C@H](O)[C@H]5O)O[C@H](C)[C@@H](O)[C@@H]4O)O[C@@H](C)[C@H](O)[C@H]1O`, the IC50 with MCF7 [1], with MCF7 [2], in the experiment with MCF7 [3], in the experiment with MDA-MB-231, in the experiment with HeLa and in the experiment on HCT-15 was greater than 20 µM throughout. Besides, in the experiment on HCT-116, the IC50 is greater than 20 µM. Besides, the fold change (FC) in the experiment filed under Homo sapiens [4] is 1700; in the experiment listed under Homo sapiens [5] it was 3; with MCF7 [6] it was 4.

In the case of `C/C=C(\C)C(=O)O[C@H]1[C@@H]2O[C@H]3[C@H](O[C@@H](CCC)CCCCCCCCCC(=O)O[C@@H]4[C@@H](O)[C@H](C)O[C@@H](O[C@H]5[C@H](O)[C@@H](C)O[C@@H](O[C@H]([C@H]1O)[C@H](C)O2)[C@@H]5O[C@@H]1O[C@@H](C)[C@H](O)[C@@H](O)[C@H]1OC(=O)[C@H](C)[C@@H](C)O)[C@@H]4O)O[C@H](C)[C@@H](O)[C@@H]3O`, the half-inhibitory concentration (IC50) in the experiment on MCF7 [1], in the experiment on MCF7 [2], in the experiment on MCF7 [3], with MDA-MB-231, in the experiment on HeLa and with HCT-15 was greater than 20 µM throughout. Also, the IC50 in the experiment with HCT-116 is greater than 20 µM. Besides, the fold change (FC) in the experiment filed under Homo sapiens [4] was determined as 283; in the experiment filed under Homo sapiens [5], 3; in the experiment on MCF7 [6], 37.

On to `COc1cc([C@@H]2c3cc4c(cc3[C@H](O)[C@H]3COC(=O)[C@H]23)OCO4)cc(OC)c1OC` [PODOFILOX], for which the IC50 in the experiment on MCF7 [1] was found to be 0.02 µM; in the experiment on MCF7 [2] it was 0.2 µM; with MCF7 [3], 0.3 µM.

On to `CCC[C@H]1CCCCCCCCCC(=O)O[C@H]2[C@H](OC[C@H]3O[C@@H](O[C@H]4[C@H](O1)O[C@H](C)[C@@H](O)[C@@H]4O)[C@H](O[C@@H]1O[C@@H](C)[C@H](OC(C)=O)[C@@H](O)[C@H]1O)[C@@H](O)[C@@H]3O)O[C@H](C)[C@@H](O)[C@@H]2OC(=O)[C@H](C)[C@@H](C)O`, for which the IC50 with MCF7 [1], in the experiment on MCF7 [2], in the experiment with MCF7 [3], in the experiment on MDA-MB-231, with HeLa and in the experiment on HCT-15 was greater than 20 µM each time. In addition, in the experiment with HCT-116, the IC50 was greater than 20 µM. Besides, the fold change (FC) is 1 in the experiment listed under Homo sapiens [4], 2 in the experiment filed under Homo sapiens [5] and 4 in the experiment with MCF7 [6].

Turning to `C/C=C(\C)C(=O)O[C@@H]1[C@H](O)[C@@H](O)[C@H](O[C@@H]2[C@@H](O)[C@@H](OC(=O)/C(C)=C/C)[C@H](O[C@H]3[C@@H]4O[C@H]5[C@H](O[C@@H](CCCCC)CCCCCCCCCC(=O)O[C@H]3[C@H](O)[C@@H](CO)O4)O[C@H](C)[C@@H](O)[C@@H]5O)O[C@H]2C)O[C@@H]1C`, the IC50 was found to be 8 µM in the experiment with MCF7 [1]; 16.3 µM in the experiment with MCF7 [2]; 17 µM with MCF7 [3]; 11.6 µM in the experiment with MDA-MB-231; 9.6 µM with HeLa; 9.8 µM with HCT-15. In addition, the IC50 in the experiment on HCT-116 was 15.9 µM. In addition, the fold change (FC) in the experiment filed under Homo sapiens [4] is greater than 1980; in the experiment listed under Homo sapiens [5], greater than 2520; with MCF7 [6] it was greater than 87.

For `COc1cc2c(c(OC)c1OC)-c1ccc(OC)c(=O)cc1[C@@H](NC(C)=O)CC2` [COLCHICINE], the IC50 in the experiment on MCF7 [1] was found to be 0.05 µM; with MCF7 [2] it was 2.8 µM; in the experiment on MCF7 [3], 2.8 µM.

For the molecule `CCC[C@H]1CCCCCCCCCC(=O)O[C@H]2[C@H](O[C@H]3[C@H](O)[C@@H](C)O[C@@H](O[C@H]4[C@H](O1)O[C@H](C)[C@@H](O)[C@@H]4O)[C@@H]3O[C@@H]1O[C@@H](C)[C@H](OC(C)=O)[C@@H](O)[C@H]1O)O[C@H](C)[C@@H](O)[C@@H]2OC(=O)[C@H](C)[C@@H](C)O`, the IC50 in the experiment with MCF7 [1], with MCF7 [2], with MCF7 [3], in the experiment on MDA-MB-231, with HeLa and in the experiment on HCT-15 was greater than 20 µM in each case. In addition, the IC50 in the experiment with HCT-116 was greater than 20 µM. Also, the values for the fold change (FC) in the experiment filed under Homo sapiens [4], in the experiment filed under Homo sapiens [5] and in the experiment with MCF7 [6] were 322, 201 and 34, respectively.
